Source: ChEMBL document CHEMBL4118192, “BET bromodomain ligands: Probing the WPF shelf to improve BRD4 bromodomain affinity and metabolic stability” (Bioorg Med Chem, 2018)

Columns and labels:
[1] = molecular target: T1, Bromodomain-containing protein 4 (Homo sapiens, UniProt O60885); test: Inhibition of recombinant His6-tagged human BRD4 bromodomain 1 expressed in Escherichia coli BL21(DE3)-R3-pRARE2 cells preincubated for 30 mins followed by H4KAc4 peptide substrate addition measured after 30 mins by AlphaScreen assay
[2] = Intrinsic clearance in human liver microsomes at 3 uM; assay type: ADME, microsome; conditions: read-out: CLH
[3] = Apparent half life in human liver microsomes at 3 uM; assay type: ADME, microsome; conditions: read-out: t1/2(app)
[4] = molecular target: T1, Bromodomain-containing protein 4; test: Inhibition of human partial length BRD4 bromodomain 1 (N44 to E168 residues) expressed in bacterial expression system assessed as residual activity at 1 uM by BROMOscan assay relative to control
[5] = molecular target: Histone acetyltransferase KAT2B (Homo sapiens) (UniProt Q92831); test: Inhibition of human partial length PCAF (G715 to D831 residues) expressed in bacterial expression system assessed as residual activity at 1 uM by BROMOscan assay relative to control
[6] = molecular target: Bromodomain-containing protein 2 (Homo sapiens) (UniProt P25440); test: Inhibition of human partial length BRD2 bromodomain 1 (K71 to N194 residues) expressed in bacterial expression system assessed as residual activity at 1 uM by BROMOscan assay relative to control
[7] = molecular target: SWI/SNF-related matrix-associated actin-dependent regulator of chromatin subfamily A member 4 (Homo sapiens) (UniProt P51532); test: Inhibition of human partial length SMARCA4 (A1448 to S1575 residues) expressed in bacterial expression system assessed as residual activity at 1 uM by BROMOscan assay relative to control
Peregrin (Homo sapiens) = Peregrin (Homo sapiens) (UniProt P55201); test: Inhibition of human partial length BRPF1 (E627 to G740 residues) expressed in bacterial expression system assessed as residual activity at 1 uM by BROMOscan assay relative to control
[8] = molecular target: T1, Bromodomain-containing protein 4; test: Binding affinity to His6-tagged human BRD4 bromodomain 1 expressed in Escherichia coli BL21(DE3)-R3-pRARE2 cells by isothermal titration calorimetric method
A498 = test: Growth inhibition of human A498 cells after 48 hrs by SRB assay; assay type: functional; conditions: A498, 48 h
Procedure, shortened: (§1)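 In-house assay. Cells were seeded into 96-well plates at a density for exponential growth and treated with a concentration range for 48 h. They were then fixed in 10% (w/v) TCA and stained with sulforhodamine B. The 50% growth-inhibitory concentration relative to control cells was calculated as the mean of three repeats ± standard deviation.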

[9] = molecular target: Bromodomain testis-specific protein (Homo sapiens) (UniProt Q58F21); test: Inhibition of human partial length BRDT bromodomain 1 (N21 to E137 residues) expressed in bacterial expression system assessed as residual activity at 1 uM by BROMOscan assay relative to control
[10] = molecular target: Bromodomain-containing protein 9 (Homo sapiens) (UniProt Q9H8M2); test: Inhibition of human partial length BRD9 (R130 to V259 residues) expressed in bacterial expression system assessed as residual activity at 1 uM by BROMOscan assay relative to control
Chain of Bromodomain-containing protein 9 (Homo sapiens) (Q9H8M2 whole entry, the tested form may be a part): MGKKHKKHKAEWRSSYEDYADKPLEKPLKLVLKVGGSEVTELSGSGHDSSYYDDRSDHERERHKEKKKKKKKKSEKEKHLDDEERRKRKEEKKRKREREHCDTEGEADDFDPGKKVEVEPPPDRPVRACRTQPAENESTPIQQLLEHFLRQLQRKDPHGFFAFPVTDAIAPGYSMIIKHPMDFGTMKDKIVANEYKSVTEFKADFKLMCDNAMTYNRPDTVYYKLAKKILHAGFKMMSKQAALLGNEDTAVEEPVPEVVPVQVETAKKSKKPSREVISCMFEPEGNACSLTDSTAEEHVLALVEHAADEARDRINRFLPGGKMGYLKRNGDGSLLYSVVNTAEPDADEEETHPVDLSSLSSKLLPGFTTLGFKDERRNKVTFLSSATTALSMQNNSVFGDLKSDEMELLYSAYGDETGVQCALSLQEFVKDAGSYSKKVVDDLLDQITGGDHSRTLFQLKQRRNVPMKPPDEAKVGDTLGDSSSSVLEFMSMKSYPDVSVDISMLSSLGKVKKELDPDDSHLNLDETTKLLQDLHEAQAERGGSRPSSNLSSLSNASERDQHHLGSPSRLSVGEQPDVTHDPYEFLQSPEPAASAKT

[11] = molecular target: T1, Bromodomain-containing protein 4; test: Inhibition of human partial length BRD4 bromodomain 2 (K333 to E460 residues) expressed in bacterial expression system assessed as residual activity at 1 uM by BROMOscan assay relative to control
[12] = molecular target: Bromodomain and WD repeat-containing protein 1 (Homo sapiens) (UniProt Q9NSI6); test: Inhibition of human partial length WDR9 bromodomain 2 (A1310 to E1430 residues) expressed in bacterial expression system assessed as residual activity at 1 uM by BROMOscan assay relative to control
Chain of Bromodomain and WD repeat-containing protein 1 (Homo sapiens) (Q9NSI6 whole entry, the tested form may be a part): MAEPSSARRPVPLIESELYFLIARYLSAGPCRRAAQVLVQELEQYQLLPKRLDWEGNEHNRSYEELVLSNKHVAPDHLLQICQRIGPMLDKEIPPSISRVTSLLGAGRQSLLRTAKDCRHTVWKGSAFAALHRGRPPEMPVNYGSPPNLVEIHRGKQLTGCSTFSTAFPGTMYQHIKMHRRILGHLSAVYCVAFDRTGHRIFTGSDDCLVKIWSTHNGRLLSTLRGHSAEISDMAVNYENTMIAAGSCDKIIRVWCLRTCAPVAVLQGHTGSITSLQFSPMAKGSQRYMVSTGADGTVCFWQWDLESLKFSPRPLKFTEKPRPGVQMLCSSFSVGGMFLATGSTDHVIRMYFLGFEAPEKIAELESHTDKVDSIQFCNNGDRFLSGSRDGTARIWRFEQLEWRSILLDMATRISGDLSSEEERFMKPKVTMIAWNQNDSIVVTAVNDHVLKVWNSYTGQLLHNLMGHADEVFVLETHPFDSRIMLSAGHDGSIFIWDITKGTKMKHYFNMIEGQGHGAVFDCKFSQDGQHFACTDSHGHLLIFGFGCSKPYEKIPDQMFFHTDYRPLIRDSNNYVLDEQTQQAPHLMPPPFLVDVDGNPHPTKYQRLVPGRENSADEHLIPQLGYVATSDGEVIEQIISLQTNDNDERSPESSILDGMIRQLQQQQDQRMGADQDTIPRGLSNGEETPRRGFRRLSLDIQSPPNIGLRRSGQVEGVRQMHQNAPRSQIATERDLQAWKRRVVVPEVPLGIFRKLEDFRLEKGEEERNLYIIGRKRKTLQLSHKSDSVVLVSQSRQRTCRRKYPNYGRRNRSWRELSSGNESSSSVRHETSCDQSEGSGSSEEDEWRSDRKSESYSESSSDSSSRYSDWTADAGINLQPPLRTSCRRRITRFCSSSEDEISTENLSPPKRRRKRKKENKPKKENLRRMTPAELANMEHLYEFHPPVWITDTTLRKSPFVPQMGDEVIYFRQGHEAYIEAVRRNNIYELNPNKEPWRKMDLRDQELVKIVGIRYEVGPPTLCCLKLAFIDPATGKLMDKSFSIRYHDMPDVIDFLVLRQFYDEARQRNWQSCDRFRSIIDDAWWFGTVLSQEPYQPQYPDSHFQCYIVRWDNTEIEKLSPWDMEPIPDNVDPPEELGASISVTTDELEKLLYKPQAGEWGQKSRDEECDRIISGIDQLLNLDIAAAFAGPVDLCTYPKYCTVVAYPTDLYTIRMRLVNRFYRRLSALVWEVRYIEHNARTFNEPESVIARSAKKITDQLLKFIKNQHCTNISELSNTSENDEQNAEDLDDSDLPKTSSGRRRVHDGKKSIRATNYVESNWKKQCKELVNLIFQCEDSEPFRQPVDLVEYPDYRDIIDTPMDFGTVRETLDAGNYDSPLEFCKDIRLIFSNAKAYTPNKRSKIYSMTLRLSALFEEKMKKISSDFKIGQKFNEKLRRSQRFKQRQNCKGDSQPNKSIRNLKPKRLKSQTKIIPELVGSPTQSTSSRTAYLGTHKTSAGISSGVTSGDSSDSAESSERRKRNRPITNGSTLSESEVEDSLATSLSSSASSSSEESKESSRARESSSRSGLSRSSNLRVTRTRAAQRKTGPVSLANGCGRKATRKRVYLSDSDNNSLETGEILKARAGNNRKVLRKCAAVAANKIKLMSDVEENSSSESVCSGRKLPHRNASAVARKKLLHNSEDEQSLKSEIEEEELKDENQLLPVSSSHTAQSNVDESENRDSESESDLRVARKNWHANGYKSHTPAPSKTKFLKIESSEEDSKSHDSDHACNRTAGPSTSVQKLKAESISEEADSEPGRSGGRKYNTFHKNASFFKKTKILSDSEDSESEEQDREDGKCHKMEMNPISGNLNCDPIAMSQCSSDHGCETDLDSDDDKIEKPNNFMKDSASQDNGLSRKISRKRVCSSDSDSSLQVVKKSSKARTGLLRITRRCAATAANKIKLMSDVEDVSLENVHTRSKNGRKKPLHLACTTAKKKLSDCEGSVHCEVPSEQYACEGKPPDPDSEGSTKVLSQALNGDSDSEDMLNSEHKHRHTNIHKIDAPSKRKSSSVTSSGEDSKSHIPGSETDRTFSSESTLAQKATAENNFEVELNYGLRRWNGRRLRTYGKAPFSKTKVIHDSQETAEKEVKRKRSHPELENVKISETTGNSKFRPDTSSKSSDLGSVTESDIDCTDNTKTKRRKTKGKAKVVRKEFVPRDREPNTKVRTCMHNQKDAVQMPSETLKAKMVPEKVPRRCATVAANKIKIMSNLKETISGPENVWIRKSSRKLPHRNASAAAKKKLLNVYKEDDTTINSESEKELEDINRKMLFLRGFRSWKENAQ

[13] = molecular target: Bromodomain-containing protein 3 (Homo sapiens) (UniProt Q15059); test: Inhibition of human partial length BRD3 bromodomain 1 (P24 to E144 residues) expressed in bacterial expression system assessed as residual activity at 1 uM by BROMOscan assay relative to control
Chain of Bromodomain-containing protein 3 (Homo sapiens) (Q15059 2-726 limits assumed): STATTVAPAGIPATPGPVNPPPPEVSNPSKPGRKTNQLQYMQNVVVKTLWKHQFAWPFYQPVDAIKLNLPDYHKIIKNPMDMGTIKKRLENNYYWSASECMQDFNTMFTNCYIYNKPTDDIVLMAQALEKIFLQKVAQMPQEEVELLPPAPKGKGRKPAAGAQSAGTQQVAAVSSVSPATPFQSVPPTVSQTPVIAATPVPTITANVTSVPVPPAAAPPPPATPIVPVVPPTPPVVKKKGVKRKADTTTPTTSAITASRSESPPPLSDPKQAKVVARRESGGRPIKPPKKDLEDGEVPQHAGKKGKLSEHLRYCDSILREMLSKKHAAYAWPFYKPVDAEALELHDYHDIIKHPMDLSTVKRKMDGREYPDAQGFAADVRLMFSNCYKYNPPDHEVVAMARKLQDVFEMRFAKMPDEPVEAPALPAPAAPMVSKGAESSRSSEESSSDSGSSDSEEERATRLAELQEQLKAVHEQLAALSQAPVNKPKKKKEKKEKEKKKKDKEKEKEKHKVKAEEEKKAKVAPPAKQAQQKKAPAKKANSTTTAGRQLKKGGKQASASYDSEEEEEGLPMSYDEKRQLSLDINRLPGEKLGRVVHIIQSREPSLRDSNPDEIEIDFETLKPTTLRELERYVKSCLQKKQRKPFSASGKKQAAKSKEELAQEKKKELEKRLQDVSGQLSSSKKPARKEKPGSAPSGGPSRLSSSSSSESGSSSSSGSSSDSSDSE

[14] = molecular target: CREB-binding protein (Homo sapiens) (UniProt Q92793); test: Inhibition of human partial length CREBBP (R1081 to G1197 residues) expressed in bacterial expression system assessed as residual activity at 1 uM by BROMOscan assay relative to control
MCF7 = test: Growth inhibition of human MCF7 cells after 48 hrs by SRB assay; assay type: functional; conditions: MCF7, 48 h; procedure, shortened: as §1
[15] = molecular target: ATPase family AAA domain-containing protein 2B (Homo sapiens) (UniProt Q9ULI0); test: Inhibition of human partial length ATAD2B (Q955 to R1082 residues) expressed in bacterial expression system assessed as residual activity at 1 uM by BROMOscan assay relative to control
Chain of ATPase family AAA domain-containing protein 2B (Homo sapiens) (Q9ULI0 whole entry, the tested form may be a part): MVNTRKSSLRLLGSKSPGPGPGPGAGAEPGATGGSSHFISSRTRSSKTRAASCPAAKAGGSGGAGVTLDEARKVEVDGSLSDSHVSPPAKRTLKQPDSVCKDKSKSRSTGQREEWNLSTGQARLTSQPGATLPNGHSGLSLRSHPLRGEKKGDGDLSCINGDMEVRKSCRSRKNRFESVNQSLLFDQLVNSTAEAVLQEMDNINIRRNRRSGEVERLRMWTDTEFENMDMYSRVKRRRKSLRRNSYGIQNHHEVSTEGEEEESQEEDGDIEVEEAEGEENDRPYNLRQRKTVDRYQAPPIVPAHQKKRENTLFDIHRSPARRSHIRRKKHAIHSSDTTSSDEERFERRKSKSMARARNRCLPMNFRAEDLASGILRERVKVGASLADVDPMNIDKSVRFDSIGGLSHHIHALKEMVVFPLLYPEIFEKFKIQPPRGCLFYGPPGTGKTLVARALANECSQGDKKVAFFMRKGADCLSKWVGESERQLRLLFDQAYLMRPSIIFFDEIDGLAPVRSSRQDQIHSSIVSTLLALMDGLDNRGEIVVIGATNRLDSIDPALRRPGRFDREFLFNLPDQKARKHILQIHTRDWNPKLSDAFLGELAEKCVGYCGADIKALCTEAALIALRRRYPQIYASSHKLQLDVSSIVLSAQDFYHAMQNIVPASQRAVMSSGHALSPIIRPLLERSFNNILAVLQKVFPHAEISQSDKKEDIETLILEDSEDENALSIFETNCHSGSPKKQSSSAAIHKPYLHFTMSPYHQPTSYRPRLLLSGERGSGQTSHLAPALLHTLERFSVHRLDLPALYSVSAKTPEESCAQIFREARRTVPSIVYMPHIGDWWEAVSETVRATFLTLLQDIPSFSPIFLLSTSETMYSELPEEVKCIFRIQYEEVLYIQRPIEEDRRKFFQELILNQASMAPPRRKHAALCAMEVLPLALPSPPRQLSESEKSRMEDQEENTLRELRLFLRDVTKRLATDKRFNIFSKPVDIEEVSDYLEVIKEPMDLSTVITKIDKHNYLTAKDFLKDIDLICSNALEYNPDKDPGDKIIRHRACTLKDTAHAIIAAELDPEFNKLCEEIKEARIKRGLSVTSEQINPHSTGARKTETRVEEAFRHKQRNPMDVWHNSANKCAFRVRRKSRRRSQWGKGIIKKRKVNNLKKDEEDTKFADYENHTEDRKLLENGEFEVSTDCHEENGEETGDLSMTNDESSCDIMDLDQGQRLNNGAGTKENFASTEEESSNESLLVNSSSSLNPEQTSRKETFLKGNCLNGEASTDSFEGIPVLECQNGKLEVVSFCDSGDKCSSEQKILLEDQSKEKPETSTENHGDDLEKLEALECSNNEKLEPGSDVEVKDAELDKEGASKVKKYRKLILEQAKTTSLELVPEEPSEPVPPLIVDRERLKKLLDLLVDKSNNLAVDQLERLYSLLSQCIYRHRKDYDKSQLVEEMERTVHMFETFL

HT-29 = test: Growth inhibition of human HT-29 cells after 48 hrs by SRB assay; assay type: functional; conditions: HT-29, 48 h; procedure, shortened: as §1

| SMILES | IC50 ([1]; read-out: IC50) | IC50 ([1]; read-out: pIC50 (converted)) | also measured |
| --- | --- | --- | --- |
| Cc1noc(C)c1-c1cc(O)cc(C(O)c2ccccn2)c1 (stereo not given) | 4680 nM | 4680 nM |  |
| Cc1noc(C)c1-c1cc(O)cc(C(O)c2ccc(Cl)c(Cl)c2)c1 (stereo not given) | 945 nM | 955 nM |  |
| Cc1noc(C)c1-c1cc(O)cc(C(=O)N2CCNCC2)c1 | 722 nM | 724 nM |  |
| COc1ccccc1C(O)c1cc(O)cc(-c2c(C)noc2C)c1 (stereo not given) | 270 nM | 269 nM |  |
| Cc1noc(C)c1-c1cc(O)cc(Cc2ccccc2)c1 | 1100 nM | 1100 nM |  |
| Cc1noc(C)c1-c1cc(O)cc(C(O)c2ccccc2F)c1 (stereo not given) | 1420 nM | 1410 nM |  |
| Cc1noc(C)c1-c1cc(O)cc(CN2CCC(F)(F)CC2)c1 | 235 nM | 234 nM | microsomal CLint at 3 µM [2]: 51.4 µL/min/mg; half-life at 3 µM [3]: 27 min |
| Cc1noc(C)c1-c1cc(O)cc(C(O)c2ccncc2)c1 (stereo not given) | 303 nM | 302 nM |  |
| Cc1noc(C)c1-c1cc(O)cc(CN2CCCC2)c1 | 3270 nM | 3240 nM |  |
| COc1ccc2c(c1)[C@]13CCCC[C@@H]1[C@H](C2)N(C)CC3 [DEXTROMETHORPHAN] |  |  | microsomal CLint at 3 µM [2]: 25.4 µL/min/mg; half-life at 3 µM [3]: 54.5 min |
| COc1cccc(C(O)c2cc(O)cc(-c3c(C)noc3C)c2)c1 (stereo not given) | 478 nM | 479 nM |  |
| Cc1noc(C)c1-c1cc(O)cc(C(O)c2ccc(Cl)cn2)c1 (stereo not given) | 495 nM | 490 nM |  |
| Cc1noc(C)c1-c1cc(O)cc(C(O)c2cccc(F)c2)c1 (stereo not given) | 793 nM | 794 nM |  |
| Cc1noc(C)c1-c1cc(O)cc(C(O)c2cccnc2)c1 (stereo not given) | 166 nM | 166 nM | Activity [4]: 4.6%; Activity [5]: 100%; Activity [6]: 1.8%; microsomal CLint at 3 µM [2]: 3.57 µL/min/mg; Activity [7]: 100%; Activity (Peregrin (Homo sapiens)): 100%; Kd [8]: 247 nM; GI50 (A498): 4880 nM; Activity [9]: 11%; Activity [10]: 100%; Activity [11]: 1.1%; half-life at 3 µM [3]: 388 min; Activity [12]: 100%; Activity [13]: 1.5%; Activity [14]: 29%; GI50 (MCF7): 1400 nM; Activity [15]: 98%; GI50 (HT-29): 4400 nM |
| Cc1noc(C)c1-c1cc(O)cc(C(O)C2CCCCC2)c1 (stereo not given) | 166 nM | 166 nM |  |
| Cc1ccc(C(O)c2cc(O)cc(-c3c(C)noc3C)c2)cc1 (stereo not given) | 296 nM | 295 nM |  |
| Cc1noc(C)c1-c1cc(O)cc(CN2CCCCC2)c1 | 4280 nM | 4270 nM |  |
| Cc1noc(C)c1-c1cc(O)cc(C(=O)N2CCOCC2)c1 | 3800 nM | 3800 nM |  |
| COc1ccc(C(O)c2cc(O)cc(-c3c(C)noc3C)c2)cc1 (stereo not given) | 585 nM | 589 nM |  |
| Cc1noc(C)c1-c1cc(O)cc(CN2CCOCC2)c1 | 956 nM | 955 nM |  |
| Cc1noc(C)c1-c1cc(O)cc(C(O)c2ccc(F)cc2)c1 (stereo not given) | 842 nM | 851 nM |  |
| Cc1noc(C)c1-c1cc(O)cc(C(O)C2CC2)c1 (stereo not given) | 377 nM | 380 nM |  |
| Cc1noc(C)c1-c1cc(O)cc(CNCc2ccccc2)c1 | 2250 nM | 2240 nM |  |
| Cc1noc(C)c1-c1cc(O)cc(CN2CCN(C)CC2)c1 | 1230 nM | 1230 nM |  |
| Cc1noc(C)c1-c1cc(O)cc(C(O)c2ccc(Cl)cc2)c1 (stereo not given) | 631 nM | 631 nM |  |
